Usually Kd stands for the equilibrium constant for the complex coming apart. Usually IC50 stands for the midpoint of a concentration-inhibition curve.

The target in experiment [1] is T1, rSULT1A1 (Rattus norvegicus, UniProt P17988). Put plainly: Kd of OHPCBs with rSULT1A1 by displacement of ANS. The experiment is classed as binding. Summed up:
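Recombinant rat enzyme (E. coli-expressed, PAP-agarose purified), DTT removed by gel filtration, pretreated with 1 mM GSH or GSSG for 1 h at 25 °C under argon. Enzyme at 0.34 µM in 0.25 M potassium phosphate pH 7.0, held 2 min at 37 °C under argon. ANS added (10 µM final), then titrated with test compound in ethanol. Fluorescence ex 380/em 465 nm. Duplicates; one-site fit corrected for non-specific ANS binding.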

A further experiment concerns the target rSULT1A1-PAP complex (Rattus norvegicus, UniProt P17988). As to the kind of experiment: Kd of OHPCBs with the rSULT1A1-PAP complex by displacement of ANS. The experiment is classed as binding. Put shortly: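 DTT-free recombinant rat enzyme pretreated with 1 mM GSH or GSSG for 1 h at 25 °C under argon. Enzyme at 0.34 µM in 0.25 M potassium phosphate pH 7.0, held 2 min at 37 °C under argon. ANS added (10 µM final), then 0.27 mM PAP to form the complex, then titrated with test compound in ethanol. Read at ex 380/em 465 nm. Duplicates; one-site fit corrected for non-specific ANS binding.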

Experiment [2] concerns the target T1, rSULT1A1. Put plainly: Sulfation of OHPCBs catalyzed by rSULT1A1. The experiment is classed as biochemical. The note with it: standard assay conditions (reduced enzyme). Put shortly:
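Rat SULT1A1 expressed in E. coli BL21(DE3) from pET-3c and purified on PAP-agarose affinity column. Reaction at 37 °C: 0.25 M potassium phosphate pH 7.0, 200 µM PAPS, 7.5 mM 2-mercaptoethanol, 10 µM test compound added in acetone (3.3% v/v final). Started with 0.75 µg enzyme, stopped with methanol after 6 min. Sulfation rate from HPLC of substrate-dependent PAP formation.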

In experiment [3] the target is T1, rSULT1A1. Conditions: cited from earlier work; for IC50: rSULT1A1 with all cysteines in the thiol form, 2-naphthol as the substrate; for inhibitor status with rSULT1A1: standard assay conditions, reduced rSULT1A1.
Experiment [4] deals with T1, rSULT1A1. The note with it: GSSG-pretreated enzyme; cited from earlier work.
Experiment [5] concerns the target T1, rSULT1A1. Put plainly: Binding of TNP-AMP and PAP to rSULT1A1. Summed up: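 Recombinant rat enzyme (expressed in E. coli BL21(DE3), purified on PAP-agarose) at 0.34 µM in potassium phosphate pH 7.0, 37 °C, in a quartz cuvette. Titrated with TNP-AMP and the fluorescence increase recorded (ex 435/em 545 nm). PAP titration then displaced TNP-AMP, and the fluorescence decrease was recorded. Kd from a single-site binding fit corrected for non-specific binding.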

Setting [6] is: read-out: Kd values for OHPCBs with rSULT1A1, Without PAP, GSH, enzyme pretreated with 1 mM GSH, pH 7.0, 37 °C.
[7] abbreviates: read-out: Kd values for OHPCBs with rSULT1A1, Without PAP, GSSG, enzyme pretreated with 1 mM GSSG, pH 7.0, 37 °C.
[8] abbreviates: read-out: Kd values for OHPCBs with rSULT1A1, With 0.27 mM PAP, GSH, enzyme pretreated with 1 mM GSH, pH 7.0, 37 °C.
Where [9] appears, read: read-out: Kd values for OHPCBs with rSULT1A1, With 0.27 mM PAP, GSSG, enzyme pretreated with 1 mM GSSG, pH 7.0, 37 °C.

Entries after “also recorded” stand apart in the source; their conditions may differ. Where two headings read alike, the source gives them in different places.

Chain of rSULT1A1-PAP complex (P17988 whole entry, one chain of several): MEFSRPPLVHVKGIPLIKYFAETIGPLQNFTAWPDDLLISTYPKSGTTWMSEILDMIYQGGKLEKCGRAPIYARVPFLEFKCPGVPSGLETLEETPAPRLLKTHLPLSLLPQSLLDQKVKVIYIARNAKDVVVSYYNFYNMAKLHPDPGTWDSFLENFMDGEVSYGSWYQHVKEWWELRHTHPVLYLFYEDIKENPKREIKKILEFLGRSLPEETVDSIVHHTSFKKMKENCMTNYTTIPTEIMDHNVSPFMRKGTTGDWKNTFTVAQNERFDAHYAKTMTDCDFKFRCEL
T1 sequence (P17988 whole entry): as the sequence (P17988 whole entry, one chain of several) above

Regarding `Oc1ccc(-c2ccc(Cl)c(Cl)c2)cc1` [4’-OH PCB 12], the Kd at rSULT1A1 [1] (setting [6]) amounted to 4000 ± 800 nM; on rSULT1A1 [1] (setting [7]), 2500 ± 700 nM; at rSULT1A1-PAP complex (setting [8]), 3100 ± 10 nM; at rSULT1A1-PAP complex (setting [9]) it was 4600 ± 1200 nM. Besides, the “substrate status with rSULT1A1” value at rSULT1A1 [2] is on record as “substrates for rSULT1A1”.

Take `Oc1ccc(-c2ccc(Cl)c(Cl)c2)c(Cl)c1` [4’-OH PCB 33]: the Kd came out at 2000 ± 100 nM on rSULT1A1 [1] (setting [6]), 2500 ± 400 nM at rSULT1A1 [1] (setting [7]), 2000 ± 10 nM on rSULT1A1-PAP complex (setting [8]) and 2400 ± 40 nM on rSULT1A1-PAP complex (setting [9]). Also, the IC50 at rSULT1A1 [3] was 26000 nM. For the same compound, the “inhibitor status with rSULT1A1” value at rSULT1A1 [3] is listed as “relatively weak inhibitors”. For the same compound, on rSULT1A1 [4], the “substrate status with GSSG-pretreated (oxidized) rSULT1A1” value (“substrate status with GSSG-pretreated” for short) is reported as “converted from inhibitors to substrates; also recorded: substrates for oxidized rSULT1A1”.

In the case of `Oc1ccc(-c2cc(Cl)cc(Cl)c2)cc1Cl` [4’-OH PCB 36], the “inhibitor status with rSULT1A1” value on rSULT1A1 [3] is “relatively weak inhibitors”. For the same compound, at rSULT1A1 [4], the “substrate status with GSSG-pretreated” value is given as “substrates for oxidized rSULT1A1”.

Consider `Oc1ccc(Cl)cc1-c1ccc(Cl)c(Cl)c1` [6’-OH PCB 35], for which the Kd on rSULT1A1 [1] (setting [6]) was 65000 ± 32000 nM; at rSULT1A1 [1] (setting [7]) it was 117000 ± 36000 nM; at rSULT1A1-PAP complex (setting [8]), 3700 ± 10 nM; at rSULT1A1-PAP complex (setting [9]) it was 3600 ± 1300 nM. Moreover, the “substrate status with rSULT1A1” value on rSULT1A1 [2] was “substrates for rSULT1A1”.

On to `Oc1ccc(-c2ccc(Cl)c(Cl)c2)cc1Cl` [4’-OH PCB 35], for which the Kd is 3600 ± 900 nM at rSULT1A1 [1] (setting [6]), 1600 ± 400 nM at rSULT1A1 [1] (setting [7]), 1600 ± 100 nM on rSULT1A1-PAP complex (setting [8]) and 1700 ± 100 nM on rSULT1A1-PAP complex (setting [9]). Besides, at rSULT1A1 [2], the “substrate status with rSULT1A1” value is reported as “substrates for rSULT1A1; also recorded: the weakest substrate”.

Consider `Oc1c(Cl)cc(-c2ccccc2Cl)cc1Cl` [4-OH PCB 34], for which the Kd at rSULT1A1 [1] (setting [6]) came to 370 ± 10 nM; on rSULT1A1 [1] (setting [7]), 230 ± 10 nM; at rSULT1A1-PAP complex (setting [8]), 490 nM; at rSULT1A1-PAP complex (setting [9]), 540 ± 10 nM. Further, the IC50 on rSULT1A1 [3] was 340 nM. In addition, the “inhibitor status with rSULT1A1” value on rSULT1A1 [3] was “inhibitors of the enzyme”. Besides, the “substrate status with GSSG-pretreated” value at rSULT1A1 [4] is given as “non-substrates for GSSG-pretreated enzyme”.

Take `Oc1ccc(-c2ccc(Cl)cc2Cl)cc1Cl` [4’-OH PCB 25]: the “inhibitor status with rSULT1A1” value at rSULT1A1 [3] was “the weakest inhibitor”.

As to `Nc1ncnc2c1ncn2[C@@H]1O[C@H](COP(=O)(O)O)[C@@H](OP(=O)(O)O)[C@H]1O` [PAP, Adenosine 3’,5’-diphosphate], binding at rSULT1A1 [5] (Kd of PAP displacing TNP-AMP bound to rSULT1A1, 0.34 µM rSULT1A1, pH 7.0, 37°C, Figure 4B) was put at a Kd of 2600 nM.

With “2'-(or-3')-O-(trinitrophenyl)adenosine 5'-monophosphate [TNP-AMP]”, on rSULT1A1 [5] (read-out: Kd of TNP-AMP binding to rSULT1A1, 0.34 µM rSULT1A1, potassium phosphate buffer pH 7.0, 37°C, fluorescence at 545 nm), the equilibrium dissociation constant (Kd) was 6500 nM.

Regarding `Oc1ccc(-c2cc(Cl)ccc2Cl)cc1` [4’-OH PCB 9], the Kd on rSULT1A1 [1] (setting [6]) came out at 12000 ± 4000 nM; on rSULT1A1 [1] (setting [7]) it was 7100 ± 1300 nM; on rSULT1A1-PAP complex (setting [8]), 3100 ± 1500 nM; at rSULT1A1-PAP complex (setting [9]), 3300 ± 100 nM. The “substrate status with rSULT1A1” value on rSULT1A1 [2] is recorded as “substrates for rSULT1A1”.

Turning to `Oc1c(Cl)cc(-c2ccccc2)cc1Cl` [4-OH PCB 14], the dissociation constant Kd at rSULT1A1 [1] (setting [6]) is 260 ± 30 nM; on rSULT1A1 [1] (setting [7]), 220 ± 20 nM; on rSULT1A1-PAP complex (setting [8]), 400 ± 50 nM; on rSULT1A1-PAP complex (setting [9]) it was 290 ± 40 nM. The IC50 at rSULT1A1 [3] is 270 nM. Further, on rSULT1A1 [4], the “substrate status with GSSG-pretreated” value is given as “converted from inhibitors to substrates”.

Consider `Oc1c(Cl)cc(-c2ccc(Cl)cc2Cl)cc1Cl` [4’-OH PCB 68], for which the Kd at rSULT1A1 [1] (setting [6]) is 670 ± 100 nM; on rSULT1A1 [1] (setting [7]), 530 ± 100 nM; on rSULT1A1-PAP complex (setting [8]) it was 470 ± 20 nM; at rSULT1A1-PAP complex (setting [9]), 400 ± 40 nM. In addition, the concentration for half-maximal inhibition (IC50) on rSULT1A1 [3] is 850 nM. The “inhibitor status with rSULT1A1” value at rSULT1A1 [3] was “inhibitors of the enzyme”. On rSULT1A1 [4], the “substrate status with GSSG-pretreated” value was “non-substrates for GSSG-pretreated enzyme”.

For the compound `Oc1ccc(-c2ccccc2Cl)cc1Cl` [4’-OH PCB 6], the Kd on rSULT1A1 [1] (setting [6]) turned out to be 660 ± 200 nM; at rSULT1A1 [1] (setting [7]) it was 500 ± 100 nM; on rSULT1A1-PAP complex (setting [8]), 880 ± 30 nM; on rSULT1A1-PAP complex (setting [9]) it was 720 ± 10 nM. In addition, the IC50 on rSULT1A1 [3] was 23000 nM. At rSULT1A1 [4], the “substrate status with GSSG-pretreated” value was “converted from inhibitors to substrates”.

The values are drawn from PMC3032042 (Chemico-biological interactions, 2010).
